Results pooled from the literature.
Protocols differ between the studies behind these lines.
Target: Serine/threonine-protein kinase LATS2 (LATS2, Homo sapiens, UniProt Q9NRM7)
Sequence (Q9NRM7 1-1088, as in one of the studies): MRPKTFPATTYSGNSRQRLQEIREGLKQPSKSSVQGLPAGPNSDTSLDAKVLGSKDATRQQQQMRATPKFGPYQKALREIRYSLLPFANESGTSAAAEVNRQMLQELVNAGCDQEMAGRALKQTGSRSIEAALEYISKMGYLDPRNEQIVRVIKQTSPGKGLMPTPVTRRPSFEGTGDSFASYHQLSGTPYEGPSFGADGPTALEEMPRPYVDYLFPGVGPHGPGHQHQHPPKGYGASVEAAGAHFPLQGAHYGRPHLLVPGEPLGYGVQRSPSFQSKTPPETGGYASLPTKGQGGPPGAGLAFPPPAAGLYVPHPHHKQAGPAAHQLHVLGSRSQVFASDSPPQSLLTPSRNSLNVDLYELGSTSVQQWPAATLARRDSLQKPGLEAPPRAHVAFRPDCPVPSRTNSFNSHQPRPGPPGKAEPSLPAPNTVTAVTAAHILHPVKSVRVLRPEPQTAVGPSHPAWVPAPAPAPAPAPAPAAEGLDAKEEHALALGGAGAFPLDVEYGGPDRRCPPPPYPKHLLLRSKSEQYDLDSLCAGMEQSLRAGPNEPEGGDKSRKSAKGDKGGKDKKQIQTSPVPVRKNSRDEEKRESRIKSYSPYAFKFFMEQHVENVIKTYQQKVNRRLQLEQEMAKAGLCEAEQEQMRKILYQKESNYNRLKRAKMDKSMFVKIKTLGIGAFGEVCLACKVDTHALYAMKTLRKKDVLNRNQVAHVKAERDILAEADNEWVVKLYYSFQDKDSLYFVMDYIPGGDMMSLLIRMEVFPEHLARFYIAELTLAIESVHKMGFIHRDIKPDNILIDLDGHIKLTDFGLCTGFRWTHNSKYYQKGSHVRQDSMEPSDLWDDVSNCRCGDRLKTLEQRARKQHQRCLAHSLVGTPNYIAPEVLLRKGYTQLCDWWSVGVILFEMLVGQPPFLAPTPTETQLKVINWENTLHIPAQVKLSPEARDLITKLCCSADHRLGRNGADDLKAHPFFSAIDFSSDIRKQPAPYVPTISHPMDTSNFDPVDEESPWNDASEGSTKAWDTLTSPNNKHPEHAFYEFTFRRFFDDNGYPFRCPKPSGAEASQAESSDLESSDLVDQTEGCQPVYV

Compound	observed	mode	technique	cells	concentration	endpoint	result
Cc1ccc(C(=O)Nc2ccc(CN3CCN(C)CC3)c(C(F)(F)F)c2)cc1C#Cc1cnc2cccnn12	enzyme activity	inhibitor	–	–	23.5 nM	remaining activity	95%
COc1cc(-c2cc(-c3ccc(N4CCNCC4)cc3)cnc2C)cc(OC)c1OC	enzyme activity	inhibitor	–	–	1 µM	inhibition	2%
CC(C)(O)[C@H]1CC[C@H](Nc2ccc3ncc(-c4cccc(C(F)(F)F)c4)n3n2)CC1	enzyme activity	inhibitor	–	–	1 µM	remaining activity	61.4%
Cn1cncc1C1=CN(c2ncnc3[nH]cnc23)CCS1	enzyme activity	inhibitor	radiometric	–	50 nM	inhibition	34.2%
O=C(NCc1ncc(C(F)(F)F)cc1Cl)c1ccc2c(c1)C1(CCS(=O)(=O)CC1)[C@H](C1CC1)N2S(=O)(=O)c1ccc(F)cc1	cell-free assay	–	competition with immobilised ligand	–	1 µM	remaining binding	100%
Cc1cnn2ncc(-c3ccnc(N(C)C)n3)c2c1	binding	–	–	–	1 µM	remaining binding	84%
O=C(Nc1cnn(-c2csc(C(=O)NC3COC3)c2)c1)Nc1ccccc1Cl	enzyme activity	inhibitor	–	–	5 µM	remaining activity	96%
CCN1CCN(Cc2ccc(NC(=O)c3ccc(C)c(/C=C/c4cnc5[nH]ccc5c4OC)c3)cc2C(F)(F)F)CC1	target engagement in cells	inhibitor	chemoproteomics	A-375	5 µM	inhibition	-21.8%
O=C(Nc1cnn(-c2csc(C(=O)NC3COC3)c2)c1)Nc1c(F)cccc1Cl	enzyme activity	inhibitor	–	–	5 µM	remaining activity	104%
Cn1cnc(Br)c1C1=CN(c2ncnc3[nH]cnc23)CCS1	enzyme activity	inhibitor	radiometric	–	50 nM	inhibition	29.1%
COc1ccc2c(c1)O[C@H](c1ccc(OC)c(OC)c1)C[C@@H]2NC(=O)C1(c2ccc3c(c2)OC(F)(F)O3)CC1	cell-free assay	–	competition with immobilised ligand	–	1 µM	remaining binding	89%
Nc1ncnc2occ(-c3ccc(NC(=O)Nc4cc(C(F)(F)F)ccc4F)cc3)c12	cell-free assay	inhibitor	–	–	20 µM	remaining signal	3.7%
